# KCNQ1 block: inhibitors of human KCNQ1 channel, primary screen, cell-based, thallium flux, high-throughput; Potassium voltage-gated channel subfamily KQT member 1 (Homo sapiens), P51787; CHO-K1 KCNQ1, FluxOR thallium flux fluorescence; stronger effect = higher value; B-score at 10 µM; actives 1.3% (n = 310,000); AID 2642, 2010;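 active = compounds whose thallium flux B-score, printed positive for inhibition, exceeds three library SD while starting fluorescence stays within three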;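 note: channel opened by potassium depolarization with thallium stimulus after 20 min compound exposure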
# Target sequence (P51787 whole entry, looked up): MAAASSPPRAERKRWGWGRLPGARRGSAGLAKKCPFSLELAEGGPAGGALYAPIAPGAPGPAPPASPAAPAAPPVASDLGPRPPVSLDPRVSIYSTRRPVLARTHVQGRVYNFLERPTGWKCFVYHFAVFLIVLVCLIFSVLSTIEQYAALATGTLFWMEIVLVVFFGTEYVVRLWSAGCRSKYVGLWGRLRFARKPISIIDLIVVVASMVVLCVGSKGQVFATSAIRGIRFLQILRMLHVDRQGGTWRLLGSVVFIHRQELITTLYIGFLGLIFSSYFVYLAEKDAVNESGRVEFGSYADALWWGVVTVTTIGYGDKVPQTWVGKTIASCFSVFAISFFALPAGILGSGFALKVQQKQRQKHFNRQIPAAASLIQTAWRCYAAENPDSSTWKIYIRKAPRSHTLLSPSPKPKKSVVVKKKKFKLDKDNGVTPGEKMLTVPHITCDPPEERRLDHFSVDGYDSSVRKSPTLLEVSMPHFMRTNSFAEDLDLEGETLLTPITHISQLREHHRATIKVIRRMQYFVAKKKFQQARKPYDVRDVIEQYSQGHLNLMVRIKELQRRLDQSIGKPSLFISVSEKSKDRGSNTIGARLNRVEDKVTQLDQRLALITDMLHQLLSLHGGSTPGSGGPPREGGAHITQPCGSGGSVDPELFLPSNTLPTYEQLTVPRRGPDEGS
# KCNK3 inh: human KCNK3 channel inhibitors, primary screen, CHO cells, FluxOR thallium flux, B-score. AID 602410, 2012. B-score at 10 µM. FluxOR fluorescence; stronger effect = lower value. actives 0.84% (n = 340,000);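 active = B-score under library mean minus 4 SD, starting fluorescence ratio at most library mean plus 5 SD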;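 note: more negative B-score means stronger inhibition of thallium flux through KCNK3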
# KCNK9 block: KCNK9 potassium channel inhibitors, primary screen, HEK293 cells, thallium flux | Potassium channel subfamily K member 9 (Homo sapiens), Q9NPC2 | FluxOR thallium flux fluorescence; stronger effect = lower value | B-score at 10 µM | actives 1.2% (n = 310,000) | AID 488922, 2010;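 active = ratio B-score over 3 SD below the library mean, with starting fluorescence within 5 SD of its mean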;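 note: negative B-score means less thallium flux so channel inhibition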
# hERG rescue: hERG rescue from dofetilide block, primary screen, cell-based, CHO-hERG, FluxOR thallium flux, dofetilide IC70; AID 1511, 2009; dofetilide IC70 present; actives 0.51% (n = 310,000); activation (rescue from dofetilide block), less the hit threshold, % at 10 µM;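 active = activation above the mean of controls blocked by dofetilide plus 5 SD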;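 note: thallium influx through hERG after potassium depolarization seen as dye fluorescence rise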
# KCNQ1 pot: potentiators or activators of KCNQ1 channel, primary screen, cell-based, thallium flux, high-throughput; Potassium voltage-gated channel subfamily KQT member 1 (Homo sapiens), P51787; CHO-K1 KCNQ1, thallium flux FluxOR fluorescence; stronger effect = higher value; B-score at 10 µM; actives 0.35% (n = 310,000); AID 2648, 2010;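 active = fluorescence ratio B-score, a plate-corrected score, at least three library SD, with initial intensity B-score within 5 SD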
#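 Doses: Single concentration per compound, DMSO matched to controls | Test system: KCNQ1-transfected CHO-K1 cells | Timing: 90 min dye loading and 20 min compound exposure, both at room temperature | Measured by: Kinetic FluxOR thallium fluorescence, 10-s 1-Hz baseline, 110-s post-stimulus read | Medium: Assay buffer with matched DMSO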
# KCC2 mod: KCC2 cotransporter modulators, thallium flux, primary screen, cell-based, HEK293 KCC2, FluoZin-2 fluorescence, MLSMR. KCC2 cells, thallium flux FluoZin-2 fluorescence. B-score of Tl+ flux slope (higher = more flux/activation; lower = inhibition) at 10 µM. actives 2.2% (n = 190,000). Solute carrier family 12 member 5 (Homo sapiens), Q9H2X9. AID 1456, 2008;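 active = thallium flux slope and its plate-corrected score both differing from the plate sample mean at a set confidence after two filtering rounds, in either direction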;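 note: slope of fluorescence scaled to starting intensity during 10 to 20 s after thallium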
# KCNQ1 block val: KCNQ1 potassium channel inhibitors, confirmation, cell-based, Tl flux, duplicate; shares compounds with KCNQ1 block; actives 93% (n = 1,600); inhibition, % at 10 µM; KCNQ1 cell line, FluxOR thallium flux fluorescence;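 active = primary screen active, with duplicate mean exceeding buffer control mean plus 3 SD of buffer wells, cut at about 28% in these data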;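 note: 0% = buffer control ratio and 100% = XE991 inhibitor control ratio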
# CHO KCNQ1 ctr: thallium flux effects in parental CHO cells, counter-screen for KCNQ1 inhibitor project, cell-based, Tl flux | actives 21% (n = 1,600) | shares compounds with KCNQ1 block | fluorescence ratio (Tl flux) at 10 µM | parental CHO-K1, FluxOR thallium flux fluorescence ratio; stronger effect = lower value; zero means no signal rise above baseline;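 active = mean of duplicate thallium-flux fluorescence ratios in parental host cells more than 5 SD below the buffer control mean, cut at about 0.38 in these data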;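 note: ratio is peak minus minimum fluorescence divided by baseline fluorescence; actives read low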
# KCNQ1 ephys val: KCNQ1 channel inhibitors, confirmation, orthogonal assay, cell-based, automated electrophysiology | AID 624120, 2012 | actives 20% (n = 490) | KCNQ1-CHO cells, automated patch clamp current | calls only at 10 µM | shares compounds with KCNQ1 block;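 active = KCNQ1 current drop exceeding 3 SD of negative control wells, seen in both duplicate runs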;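 note: steady state current during a 2 s step from -80 to +40 mV; negative values mean current inhibition and positive values mean potentiation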
# KCNQ2 inh: KCNQ2 channel inhibition, selectivity assay for KCNQ1 inhibitor project, cell-based. actives 71% (n = 1,600). KCNQ2 cells, FluxOR thallium flux fluorescence. AID 651746, 2012. shares compounds with KCNQ1 block. inhibition, % at 10 µM;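 active = mean percent inhibition of the KCNQ2 thallium signal more than 5 SD above the buffer-only control wells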;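 note: KCNQ2 expressed in CHO cells; 0% = buffer control wells and 100% = XE-991 inhibitor control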
# KCNQ1 KCNE1 spec: KCNQ1/KCNE1 channel inhibition, selectivity assay for KCNQ1 inhibitor project, CHO-K1 cells, thallium flux, FluxOR | shares compounds with KCNQ1 block | FluxOR thallium flux fluorescence | inhibition, % at 10 µM | actives 77% (n = 1,600) | AID 652147, 2013;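 active = mean percent inhibition of duplicate wells above the buffer-only control mean plus 3 SD of those controls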;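 note: 0% = buffer only wells and 100% = XE-991 inhibitor control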
# * hit, by the source's call; i = inactive; . = no result shown; + = active, no number. Most compounds without a hit are left out; they make up all but 4.1% or so of the library.
SMILES,KCNQ1 block,KCNK3 inh,KCNK9 block,hERG rescue,KCNQ1 pot,KCC2 mod,KCNQ1 block val,CHO KCNQ1 ctr,KCNQ2 inh,KCNQ1 KCNE1 spec,others
CC1CCN(C(=O)Cn2nnc(-c3ccc(N)cc3)n2)CC1,i,i,i,-1,i,.,.,.,.,.,
S=C(NCc1ccco1)NC1CCCc2ccccc21 (stereo not drawn),i,i,i,-6,i,-1.5,.,.,.,.,
CCOC(=O)Cn1c(C)cc(=O)c2cccc(C)c21,i,i,i,0,i,.,.,.,.,.,
COc1ccc(Nc2nc(N3CCCCC3)nc3ccccc23)c(OC)c1,12*,i,i,-17,i,-1.5,98*,0.43,90%*,94%*,KCNQ1 ephys val=i
COc1ccccc1NC(=O)CN1CCN(C2c3ccccc3-c3ccccc32)CC1,7*,i,i,-6,i,.,108*,0.42,100%*,155%*,KCNQ1 ephys val=i
Cc1noc(C)c1CSCC(=O)Nc1cc(Cl)ccc1N1CCCCC1,8*,i,i,-13,i,.,125*,0.38*,121%*,174%*,
O=C(Cn1cnc2ccccc21)Nc1ccc(SC(F)F)cc1,7*,i,i,-14,i,0.05,115*,0.46,71%*,58%*,KCNQ1 ephys val=+
COc1cc(NC(=O)c2ccnnc2)cc(C(=O)Nc2cccc(C(F)(F)F)c2)c1,9*,i,i,-16,i,-0.27,92*,0.47,111%*,117%*,
O=C(CCN1CCN(Cc2ccccc2)CC1)NNC(=O)Nc1cccc([N+](=O)[O-])c1,i,i,i,-4,i,.,.,.,.,.,
c1cncc(CNc2ncnc3sccc23)c1,10*,i,i,-11,i,-0.0045,0,0.46,i,i,
O=C(c1cnn2c(-c3ccccc3)cc(-c3ccccc3)nc12)N1CCN(Cc2ccccc2)CC1,7*,i,i,-13,i,.,130*,0.31*,154%*,+,
O=C1Nc2ccc3c(c2C1=Cc1cc2c(cc1Br)OCO2)OCO3,.,i,.,.,.,.,.,.,.,.,
CCOc1ccc(CCNC(=O)c2ccc(S(=O)(=O)N3CCCC3)cc2)cc1OCC,i,i,i,-17,i,.,.,.,.,.,
CC(C)(C)OC(=O)NN1CC(=O)N2Cc3[nH]c4ccccc4c3C[C@H]2C1=O,i,i,i,-9,i,.,.,.,.,.,
Cc1cccc(C)c1OCc1cc(C(=O)N2CCN(c3ccccc3)CC2C)no1 (stereo not drawn),8*,i,i,-14,i,.,86*,0.38*,117%*,120%*,
O=C(Nc1nc(-c2ccccc2)c(C(=O)c2ccccc2)s1)c1ccc(S(=O)(=O)N2CCCCC2)cc1,8*,i,i,-14,i,0.56,83*,0.51,i,112%*,
CC(OC(=O)Cc1cccc(C(F)(F)F)c1)C(=O)Nc1ccc(Cl)cn1 (stereo not drawn),i,i,i,-6,i,.,.,.,.,.,
CCN(CC)c1ccc(Nc2nc(N3CCOCC3)c3ccccc3n2)cc1,8*,i,i,-14,i,-0.82,112*,0.4,117%*,100%*,KCNQ1 ephys val=i
O=C(Nc1cccc(Cl)c1)Nc1ccnc(-c2cccnc2)n1,6*,i,i,-9,i,-0.76,74*,0.52,i,i,
O=C(Nc1nc2c(s1)COc1ccccc1-2)c1cccs1,7*,i,i,-16,i,-1.7,44*,0.52,102%*,64%*,
CCN(Cc1ccccc1)C(=O)CC(=O)N(CC)Cc1ccccc1,i,i,i,-3,i,.,.,.,.,.,
CC(OC(=O)Cn1cnc2c1c(=O)n(C)c(=O)n2C)C(=O)N(C)c1ccccc1 (stereo not drawn),i,i,i,-11,i,.,.,.,.,.,
Cc1cc(Cl)ccc1OC(C)C(=O)Nc1ccc(C(=O)Nc2ccccc2C(=O)O)cc1 (stereo not drawn),9*,i,i,-34,i,.,94*,0.45,i,80%*,KCNQ1 ephys val=i
CC(C)c1cc(C(=O)N2CCN(C(c3ccccc3)c3ccccc3)CC2)no1,7*,i,-7.9*,-7,i,-1.8,108*,0.41,103%*,110%*,KCNQ1 ephys val=i
O=C(Nc1cccc(F)c1)N(Cc1ccc(Cl)cc1)CC(O)C(F)(F)F (stereo not drawn),8*,i,i,-12,i,0.41,72*,0.51,i,56%*,
COc1ccc(CNC(=O)CCn2c(C)csc2=O)cc1,.,i,.,.,.,.,.,.,.,.,
CC1CCC(=C(C#N)C(=O)Nc2cccc(Cl)c2)CC1 (stereo not drawn),15*,i,i,-7,i,0.87,96*,0.42,94%*,82%*,KCNQ1 ephys val=+
CC(C)NC(=O)c1sc2nc(-c3cccs3)cc(-c3cccs3)c2c1N,6*,.,i,-10,i,.,198*,0.28*,i,i,
O=S(=O)(c1ccccc1)N1c2cc(Cl)ccc2Oc2nc3ccccc3nc21,8*,i,i,-8,i,-0.84,109*,0.36*,100%*,146%*,
